Shown are actives, neighbours in structure and some others; about 1.2% of the full set was active somewhere.
DNA FID counter: displaces DNA intercalator in HCV helicase counter-screen | DNA fluorescent intercalator displacement, fluorescence | inhibition, % at 7.9 µM | hit rate 0.17% among 290,000 | AID 1845; in the data active = inhibition above about 37%;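 note: 0% = vehicle and 100% = reference compound; higher means more ethidium bromide displaced from hairpin DNA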
Wee1 stabilizer: blocks degradation of human Wee1 kinase; AID 1321; P30291; reporter increase, % at 5 µM; HeLa Luc-Wee1K328M stability, luciferase luminescence; 100% = proteasome inhibitor MG132 effect; hit rate 1.2% among 220,000;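 active = activation above the mean of all tested compounds plus 3 SD, set per screening run, cut at about 8.8% in these data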;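 note: cells exposed to compound for 20 h before luminescence read; 0% = DMSO alone and 100% = MG132 at 30 µM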
Rad51 HR inh: blocks human Rad51 in homologous recombination | AID 1385 | hit rate 0.085% among 200,000 | hRad51 DNA strand exchange, fluorescence dequenching | inhibition, % at 10 µM;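 active = inhibition above 40% at the single screening dose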;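 note: 0% = DMSO control wells and 100% = blanks with heterologous ssDNA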
Target sequence (Q06609 whole entry, looked up): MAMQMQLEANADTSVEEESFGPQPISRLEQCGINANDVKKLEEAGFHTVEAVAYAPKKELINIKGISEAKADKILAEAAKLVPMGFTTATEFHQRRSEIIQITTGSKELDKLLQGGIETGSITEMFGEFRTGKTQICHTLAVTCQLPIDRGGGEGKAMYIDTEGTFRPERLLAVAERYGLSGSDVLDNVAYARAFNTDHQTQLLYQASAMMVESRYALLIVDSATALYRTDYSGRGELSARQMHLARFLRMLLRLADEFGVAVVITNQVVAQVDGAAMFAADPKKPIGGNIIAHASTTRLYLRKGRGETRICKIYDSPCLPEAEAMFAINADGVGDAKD
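material = hRad51 filaments on single-stranded DNA | timing = filaments 15 min 37 °C, then compound 30 min | signal = FRET fluorescence dequenching, excitation 485 nm, emission 520 nm | benchmarks = control wells and blank wells on each plate | evaluation = percent inhibition relative to plate controls and blanks | compound = 10 µM final, single point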
RBBP9 inh: inhibitors of human serine hydrolase RBBP9; O75884; recombinant RBBP9, FP-Rh probe fluorescence polarization; inhibition, % at 7.94 µM; hit rate 0.2% among 220,000;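 active = inhibition above the campaign mean of all tested compounds plus 3 SD, cut at about 14% in these data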;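 note: plate controls were DMSO wells with RBBP9 for no effect and wells lacking RBBP9 protein for full effect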
Target sequence (O75884 whole entry, looked up): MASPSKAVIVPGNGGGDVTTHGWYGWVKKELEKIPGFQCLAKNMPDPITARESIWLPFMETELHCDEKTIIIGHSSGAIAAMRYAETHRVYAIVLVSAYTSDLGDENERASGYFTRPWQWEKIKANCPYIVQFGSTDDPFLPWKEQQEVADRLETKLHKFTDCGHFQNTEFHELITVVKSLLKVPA
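Measured by: FP readout at 525/598 nm; material: recombinant human RBBP9; also added: Serine-hydrolase probe FP-Rh, 375 nM pre-mixing; medium: Tris buffer pH 8.0, NaCl, Pluronic; replication: one well per compound; doses: one concentration, 7.94 µM nominal, 0.794% DMSO; timing: preincubation 30 min plus labeling 45 min at 25 °C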
An asterisk follows results filed as active; . = no result given.

SMILES | DNA FID counter | Wee1 stabilizer | Rad51 HR inh | RBBP9 inh
C=CCN1C(=O)C(C)(C)N(C(=O)c2cccc([N+](=O)[O-])c2)c2ccccc21 | -26.7 | . | . | .
Cc1cccc(NC(=O)COC(=O)CCc2ccc(S(=O)(=O)N3CCOCC3)cc2)c1C | -23.6 | 1.3 | -26.8 | 8.8
CC(=O)Oc1ccc(N2C(=O)C3C4C=CC(CO)(O4)C3C2=O)cc1 (configuration not stated) | -2.9 | 0.4 | -14.3 | -5.1
O=C(CNC(=O)c1cccc(F)c1)N/N=C/c1cccc([N+](=O)[O-])c1 | -0.4 | 3.2 | -2.9 | -7.3
Cc1occc1C(=O)NC(C)CCc1ccccc1 (configuration not stated) | -5.0 | 1.2 | 2.0 | -0.1
COc1ccc(-c2nc(NCCCN(C)C)c3ccccc3n2)cc1 | 78.7* | . | . | .
COc1ccccc1C(=O)NCCC(=O)NCC(C)(C)N1CCOCC1 | -1.5 | . | . | .
CCN(CC)c1ccc(N2C(=O)/C(=C/c3cccnc3)SC2=S)cc1 | -2.5 | -0.5 | -4.0 | -10.3
CNC(=O)c1ccc(-c2nc(-c3ccccc3)cs2)cc1 | -13.2 | 2.8 | 1.8 | -8.2
CSc1ccccc1NC(=O)Nc1cccc2ccccc12 | -14.4 | . | . | .
COc1cc(-c2nc(N)n[nH]2)cc(OC)c1OC | 2.4 | 9.6* | 2.8 | -11.0
C=CCc1ccc2oc(C(=O)OCC)cc(=O)c2c1O | -4.2 | 10.2* | 12.9 | -1.9
CC(=O)Nc1ccc(NC(=O)c2ccccc2CC[N+](=O)[O-])cc1 | -2.1 | -1.5 | 12.8 | -0.5
COc1ccccc1N1CCN(C(=O)c2ccc(CS(=O)(=O)c3ccccc3OC)o2)CC1 | -31.2 | 9.8* | 0.3 | -7.9
COC(=O)c1cnc(N2CCCN(S(=O)(=O)c3ccccc3)CC2)nc1C(F)(F)F | -27.7 | -1.3 | 2.7 | 9.4
CCOC(=O)c1sc(NC(=S)NC(=O)C23CC4CC(CC(C4)C2)C3)cc1C | 2.8 | 9.4* | -6.0 | -1.0
O=Cc1ccc(N2CCCC2)c([N+](=O)[O-])c1 | 2.1 | 0.3 | -30.4 | -4.1
O=C(OCc1nnc(-c2ccc(Cl)cc2)o1)C12CC3CC(CC(O)(C3)C1)C2 | -33.5 | 9.8* | 2.2 | -7.3
CN(C)/C=C1/OC(=O)C(C#N)=C1c1ccc(Cl)cc1 | -3.5 | . | . | .
C=CC#CC[N+]1(CC#Cc2ccccc2)CCOCC1 | 3.5 | -1.4 | 63.9* | -2.2
C#CCOCCOCCOCCNc1nc(N2CCN(C(=O)[C@H](CCC(=O)O)n3cc(C(N)Cc4ccc(O)cc4)nn3)CC2)nc(N2CCN(C(=O)[C@H](Cc3cc4ccccc4[nH]3)n3cc(C(N)CC(C)C)nn3)CC2)n1 (some centres not stated) | 24.9 | 4.3 | . | 5.0
CCn1cc(S(=O)(=O)NCc2ccc(OC)cc2)cn1 | -4.4 | . | . | .
COc1cccc(NC(=O)C(=S)NC2CCCCC2)c1 | -7.5 | 9.7* | 11.1 | 1.3
CC(C)Nc1nc(SC(C)C(=O)Nc2ccccc2)nc(N(C)C)n1 (configuration not stated) | -27.2 | 10.3* | -0.8 | -0.5
CCOC(=O)CN1c2ccccc2NC(=O)CC1C (configuration not stated) | -1.7 | 14.1* | -4.5 | -11.9
SMILES | DNA FID counter | Wee1 stabilizer | Rad51 HR inh | RBBP9 inh
C/C(CC(=O)Nc1ccc(N(C)C)cc1)=N\NC(=O)c1ccccc1O | -17.5 | . | . | .
O=C(Nc1ccccc1C(=O)Nc1ccccn1)c1cc(F)c(F)cc1Cl | -19.6 | . | . | .
Cc1ccc2nc(N3CCN(C)CC3)c(C=O)c(=O)n2c1 | -4.2 | . | . | .
Cc1sc(NC(=O)c2ccc(Cl)s2)c(C(N)=O)c1C | 4.3 | 9.6* | -1.3 | -7.0
O=C(O)c1ccc(N=Nc2c(O)[nH]c3cc(Cl)ccc23)cc1 | -5.5 | 12.1* | -48.4 | -0.1
Cc1cccc(OCCCC(=O)NC2CCCCC2)c1 | -15.6 | . | . | .
COc1cccc(CNS(=O)(=O)c2ccc3c(c2)CCN3C(=O)C2CC2)c1 | -9.0 | 9.2* | . | 0.1
Cc1cccc(-c2oc3ccccc3c2C#CCCO)c1 | -11.3 | . | . | .
CC1=CC(c2ccccc2)n2nc(N3C(=O)c4ccccc4C3=O)nc2N1 (configuration not stated) | 7.5 | 0.1 | -8.6 | -4.0
O=C(O)CSCCOc1ccc(OCCSCC(=O)O)cc1 | -0.4 | 10.2* | -13.6 | 1.5
O=C1C2C3C=CC(CO)(O3)C2C(=O)N1c1ccccc1-c1ccccc1 (configuration not stated) | 2.6 | -0.2 | -0.3 | 33.2*
CCOC(=O)N1CCN(c2c(-c3ccc(C(C)C)cc3)c(=O)c2=O)CC1 | -34.9 | -0.3 | -5.1 | 7.6
COc1ccc2oc(C(=O)C3CC3)c(N)c2c1 | -4.2 | 9.6* | 30.0 | -4.3
Cc1ccc(C(=O)N/C(=C\c2ccc(-c3ccc(Cl)cc3)o2)C(=O)NCCCN(C)C)cc1 | 52.8* | -1.7 | 8.7 | 3.9
NC(=S)Nc1nccc(-c2cccs2)n1 | -2.3 | 3.9 | 40.7* | -3.4
CS(=O)(=O)c1cnc2c(S(=O)(=O)c3ccccc3)cnn2c1N | -2.0 | 8.8* | -79.0 | -5.5
COc1ccc(N2CCN(CCC(N)=O)CC2)cc1 | 0.1 | 3.5 | 107.6* | -9.9
Cn1c(C(=O)NC2CC2)cc(=O)n(C)c1=O | 5.0 | -2.9 | 1.5 | -6.8
CCC[C@@H](CN[C@@H](CNC)[C@H](C)CC)NCC1CCC(C(C)(C)C)CC1 (some centres not stated) | 40* | . | . | .
CC1C/C(=C/c2ccccn2)C(=O)/C(=C/c2ccccn2)C1 (configuration not stated) | -7.4 | 9.9* | -0.6 | -4.0
O=C(Cn1cc[n+](Cc2ccccc2)c1)c1ccc([N+](=O)[O-])cc1 | 43.6* | -2.1 | 0.9 | 4.9
Cc1ccc(NC(=O)COC(=O)C2=COCCO2)c([N+](=O)[O-])c1 | -1.5 | 9.3* | -0.1 | -6.4
Cc1ccc2nc(N(CCCN(C)C)C(=O)c3ccco3)sc2c1 | 4.0 | 10.4* | -0.9 | -6.1
CCN(CC)CCn1c2ccccc2c2nc3ccc([N+](=O)[O-])cc3cc21 | 43.9* | 0.5 | . | 6.4
CC(C)[C@H](NC(=O)[C@H](Cc1ccccc1)n1c(=O)[nH]c2ccccc2c1=O)C(=O)N1CCC[C@@H]1C(=O)O | -26.6 | . | . | .
SMILES | DNA FID counter | Wee1 stabilizer | Rad51 HR inh | RBBP9 inh
O=C(CNC(c1ccccc1)c1ccccc1)Nc1c(F)cccc1F | -15.8 | -0.1 | -10.1 | -13.4
Cc1ccc(C2/C(=C(\O)c3ccc4c(c3)OCCO4)C(=O)C(=O)N2CCCN(C)C)o1 (configuration not stated) | -0.5 | -2.2 | 94.0* | 8.4
COCCCNc1nc(-c2ccc(Cl)cc2)nc2ccccc12 | 5.6 | . | . | .
c1ccc2sc(NCC3CCCO3)nc2c1 (configuration not stated) | 0.0 | 9.4* | -21.8 | 1.6
Nc1nc(COc2ccc3ccccc3c2)cs1 | -3.7 | 9.0* | 1.2 | 1.2
O=C(Nc1ccc(-c2nc3ccccc3o2)cc1)c1cccnc1 | -8.4 | 10.7* | -7.4 | -3.6
COc1ccc(NC(=O)C(Cl)=C(Cl)Cl)cn1 | -9.6 | -0.4 | -10.9 | -2.7
O=C(CC1S/C(=N/N=C/c2c[nH]c3ccc(OCc4ccccc4)cc23)NC1=O)Nc1ccccc1 (configuration not stated) | 5.0 | 8.9* | 10.3 | -1.6
O=C1CN(C(=O)COc2ccccc2)c2ccccc2N1 | -11.3 | . | . | .
COCCCNC(=S)Nc1cccc2ncccc12 | -1.1 | 9.2* | -1.3 | -2.5

Screening results from PubChem BioAssay.
